Measured values taken from ChEMBL document CHEMBL2203028, “SAR and Lead Optimization of an HIV-1 Vif-APOBEC3G Axis Inhibitor” (ACS Med Chem Lett, 2012).
The source made the active and inactive calls. The calls are words filed in the database; no cut-off is given here.

Tests used:
MT4 = assay: (§1) Inhibition of X4-tropic HIV-1 LAI Vif infected in MT4 cells assessed as inhibition of viral replication incubated for 10 to 15 days measured on every second day by reverse transcriptase assay by reverse transcriptase assay; format: cell-based; conditions: Human immunodeficiency virus 1
In short: (§2)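 Cells (2 x 10⁵/well) were pretreated overnight with 1 to 50 µM compound in RPMI with 10% FBS, then infected with X4-tropic HIV-1 LAI. Cultures were kept ± compound for 10-15 days. Every second day, 1/3 of supernatant was replaced with compound-containing medium, and RT activity was measured in supernatant. RN-18 served as positive control and untreated cells as negative control. There were ≥3 repeats; IC50 was calculated.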

[1] = as §1; format: cell-based, Human immunodeficiency virus 1; in short: as §2
[2] = (§3) Inhibition of X4 tropic HIV-1 LAI Vif infected in H9 cells assessed as inhibition of viral replication incubated for 10 to 15 days measured on every second day by reverse transcriptase assay; format: cell-based, Human immunodeficiency virus 1; in short: as §2
H9 = assay: as §3; format: cell-based; conditions: Human immunodeficiency virus 1; in short: as §2
[3] = tested on: Human immunodeficiency virus 1; assay: Inhibition of HIV-1 GFP tagged Vif expressed in 293FT cells co-expressing HA-tagged A3G assessed as downregulation of GFP-Vif expression at 50 uM incubated for 16 hrs by immunoblotting assay; format: cell-based
In short: (§4)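 293FT cells co-expressing HA-tagged A3G with GFP-tagged Vif or ΔVif were grown for 16 h with antagonist at 50 µM or without compound. Extracts were immunoblotted with anti-HA (A3G), anti-GFP (Vif) and anti-GAPDH antibodies. A3G and Vif levels were compared with untreated Vif-expressing cells. RN-18 served as positive control and choline chloride as a further control.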

[4] = tested on: Human immunodeficiency virus 1; assay: Inhibition of HIV-1 GFP tagged Vif expressed in 293FT cells co-expressing HA-tagged A3G assessed as upregulation of HA-A3G expression at 50 uM incubated for 16 hrs by immunoblotting assay; format: cell-based; in short: as §4
[5] = Permeability across synthetic membrane at pH 7.4 by PAMPA assay; format: ADME
[6] = Permeability across synthetic membrane at pH 5.0 by PAMPA assay; format: ADME
Liver microsomes = assay: Metabolic stability in human liver microsomes; format: ADME, Microsome
[7] = Kinetic solubility at pH 7.2 by UV spectroscopic analysis; format: physicochemical; conditions: buffer
[8] = Kinetic solubility at pH 5.0 by UV spectroscopic analysis; format: physicochemical; conditions: buffer
Plasma [9] = assay: Metabolic stability in human plasma; format: ADME, cell-free
[10] = Permeability across synthetic membrane at pH 6.2 by PAMPA assay; format: ADME
Plasma [11] = assay: Plasma protein binding in human; format: ADME, cell-free
[12] = Kinetic solubility at pH 6.2 by UV spectroscopic analysis; format: physicochemical; conditions: buffer
[13] = Cytotoxicity against human Fa2N-4 cells upto 50 uM by luminescence ATP detection assay; format: cell-based
[14] = Inhibition of X4-tropic HIV-1 LAI Vif infected in CEM cells assessed as inhibition of viral replication incubated for 14 to 21 days measured on every other day by reverse transcriptase assay; format: cell-based; conditions: Human immunodeficiency virus 1, LAI, CCRF-CEM
[15] = Inhibition of X4-tropic HIV-1 LAI Vif infected in MT4 cells assessed as inhibition of viral replication incubated for 10 to 15 days measured on every other day by reverse transcriptase assay; conditions: Human immunodeficiency virus 1, LAI
[16] = Human immunodeficiency virus 1, LAI, H9, read-out: IC50

| Structure (SMILES) | IC50 ([1]; mt4) | IC50 [2, 16] | GFP-Vif downregulation activity call [3] | HA-A3G upregulation (active/not active) [4] | also measured |
| --- | --- | --- | --- | --- | --- |
| COc1ccccc1NC(=O)c1ccccc1Sc1ccc(C(=O)[O-])cc1.C[N+](C)(C)CCO | Not Active | 1 µM |  |  | inhibition (MT4): inactive; inhibition (H9): inactive |
| CS(=O)(=O)Oc1ccccc1NC(=O)c1ccccc1Sc1ccc([N+](=O)[O-])cc1 | Not Active | 5.6 µM |  |  |  |
| COc1ccccc1NC(=O)c1ccccc1Cl |  |  | inactive | inactive | IC50 ([1]; Human immunodeficiency virus 1, LAI, MT4, read-out: IC50): > 50 µM; IC50 ([2]; h9): Not Active |
| COc1ccccc1NC(=O)c1ccc(C)nc1Sc1ccc([N+](=O)[O-])cc1 | Not Active | 1.5 µM | Active | Active |  |
| COc1ccccc1NC(=O)c1ccc(Sc2ccc([N+](=O)[O-])cc2)cc1Cl | Not Active | 2.5 µM | Active | Active |  |
| COc1ccccc1NC(=O)c1cccnc1Sc1ccc([N+](=O)[O-])cc1 | Not Active | 10 µM |  |  |  |
| COc1ccccc1NC(=O)c1ccccc1S(=O)(=O)c1ccc(C(=O)[O-])cc1.C[N+](C)(C)CCO | Not Active | 10 µM | inactive | inactive | permeability [5]: impermeable; permeability [6]: permeable; Stability (Liver microsomes): Stable; Kinetic_solubility [7]: soluble; Kinetic_solubility [8]: soluble; Stability (Plasma [9]): Stable; permeability [10]: impermeable; PPB (Plasma [11]): Active; Kinetic_solubility [12]: soluble; Activity [13]: Non-toxic |
| O=C(Nc1ccccc1I)c1ccccc1Sc1ccc([N+](=O)[O-])cc1 | Not Active | 4.3 µM |  |  |  |
| COC(=O)c1ccc(Sc2ccccc2C(=O)Nc2ccccc2OC)cc1 |  |  |  |  | inhibition (MT4): inactive; inhibition (H9): inactive |
| COc1ccccc1NC(=O)c1ccccc1Sc1ccc([N+](=O)[O-])cc1 | Not Active | 6 µM | Active | Active | IC50 [14]: 4.5 µM; IC50 [15]: > 100 µM |
| COC(=O)c1ccc(NC(=O)c2ccccc2Sc2ccc([N+](=O)[O-])cc2)c(OC)c1 | Not Active | 10 µM |  |  |  |
| COc1ccccc1NC(=O)c1ccccc1S(=O)(=O)c1ccc([N+](=O)[O-])cc1 | Not Active | 1.1 µM | Active | Active |  |
